Measurements as given in ChEMBL document CHEMBL1177683, “Synthesis and pharmacological evaluation of pyrazine N-acylhydrazone derivatives designed as novel analgesic and anti-inflammatory drug candidates” (2010).
The source made the active and inactive calls. No cut-off for these calls is given here.

Experiments:
Mus musculus [1] = assay: Antinociceptive activity in Swiss mouse assessed as inhibition of acetic acid-induced abdominal constrictions at 100 umol/kg, po administered 40 mins before acetic acid challenge measured for 25 mins relative to control; assay type: functional; settings: Abdomen
Procedure, shortened: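 Mice were dosed at 100 µmol/kg po in arabic gum (10 mL/kg), 40 min before 0.6% v/v acetic acid ip (0.1 mL/10 g). Writhes (abdominal contraction, pelvic rotation, hind-limb extension) were counted for 20 min starting 5 min post-injection. Results are expressed as % inhibition versus vehicle controls. Groups of 6 (control 10), ANOVA/Dunnett.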

Mus musculus [2] = assay: Analgesic activity against formalin-induced acute pain in Swiss mouse assessed inhibition of nociception at 100 umol/kg, po administered 40 mins before formalin challenge measured for 15 to 30 mins relative to control; assay type: functional
Procedure, shortened: (§1)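 Mice, 6 per group, received 20 µL of 2.5% formalin (0.92% formaldehyde in saline) into the ventral surface of the right hind paw. Dosing was 100 µmol/kg po in arabic gum vehicle (10 mL/kg), 40 min beforehand. Time spent licking the injected paw was recorded over 0–5 min (neurogenic phase) and 15–30 min (inflammatory phase). Data are mean ± S.E.M., ANOVA/Dunnett versus vehicle.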

Mus musculus [3] = assay: Analgesic activity in Swiss mouse assessed as increase in latency of paw licking at 100 umol/kg, po after 60 mins measured for 60 seconds by hot plate test (reference value: 4.9 +/- 0.5 seconds); assay type: functional
Mus musculus [4] = assay: Analgesic activity in Swiss mouse assessed as increase in latency of paw licking at 100 umol/kg, po after 90 mins measured for 60 seconds by hot plate test (reference value: 5.9 +/- 0.8 seconds); assay type: functional
Mus musculus [5] = assay: Analgesic activity in Swiss mouse assessed as increase in latency of paw licking at 100 umol/kg, po after 120 mins measured for 60 seconds by hot plate test (reference value: 5.6 +/- 0.5 seconds); assay type: functional
Mus musculus [6] = assay: Analgesic activity in Swiss mouse assessed as increase in latency of paw licking at 100 umol/kg, po after 150 mins measured for 60 seconds by hot plate test (reference value: 5.1 +/- 0.4 seconds); assay type: functional
Mus musculus [7] = assay: Antiedematogenic activity in Swiss mouse assessed as inhibition of capsaicin-induced ear edema at 100 umol/kg, po administered 40 mins before capsaicin challenge measured after 30 mins relative to control
Mus musculus [8] = assay: Antiedematogenic activity in Swiss mouse assessed as decrease of capsaicin-induced ear edema weight at 100 umol/kg, po administered 40 mins before capsaicin challenge measured after 30 mins relative to control; parameters: scale not given: the % may be the effect or the level left
Mus musculus [9] = assay: Analgesic activity against formalin-induced acute pain in Swiss mouse assessed as decrease of time spent in paw licking at 100 umol/kg, po administered 40 mins before formalin challenge measured for 15 to 30 mins; assay type: functional, organism-based; procedure, shortened: as §1

SMILES	inhibition in vivo at 100 µmol/kg (Mus musculus [1]) [%]	inhibition in vivo at 100 µmol/kg (Mus musculus [2]) [%]	Time (Mus musculus [3]) [s]	Time (Mus musculus [4]) [s]	Time (Mus musculus [5]) [s]	Time (Mus musculus [6]) [s]	inhibition in vivo at 100 µmol/kg (Mus musculus [7]) [%]	Activity (Mus musculus [8]) [%]	Activity (Mus musculus [9])
COc1cc(/C=N/NC(=O)c2cnccn2)ccc1O	47	31.8	2.6	3.2	3.4	4.4	63.5	21.3	
O=C(N/N=C/c1ccc2ccccc2c1)c1cnccn1	68.4	68	2.8	3.5	4.4	4.5	35.4	37.8	
Cc1ccc(-c2cc(C(F)(F)F)nn2-c2ccc(S(N)(=O)=O)cc2)cc1 [CELECOXIB]	56.9	68.4	5.5	5.7	4.4	3.8	56.4	25.5	
CC(C)(C)c1cc(/C=N/NC(=O)c2cnccn2)cc(C(C)(C)C)c1O	71.6	26.8	2.7	3.4	3.4	5.4	32.3	39.5	
O=C(N/N=C/c1cc(=O)c2ccccc2o1)c1cnccn1	86.3	52.7	2.5	3.5	6.2	4.2	55.3	26.1	Active
CC(C)c1ccc(/C=N/NC(=O)c2cnccn2)cc1	67.6	66.5	3.3	4.7	5.2	4.6	46.6	31.2	Active
O=C(N/N=C/c1c2ccccc2cc2ccccc12)c1cnccn1	33.6	45.8	3.7	6.2	5.6	6.6	54.7	26.5	
O=C(N/N=C/c1ccncc1)c1cnccn1	40.4	58.4	3.5	3.2	5.4	4.5	32.3	45.7	Active
COc1ccc(/C=N/NC(=O)c2cnccn2)cc1O	64.8	14.7	2	4	1.9	4.7	27	42.8	
O=C(N/N=C/c1ccc(-c2ccccc2)cc1)c1cnccn1	57.3	46.9	2.7	3.5	4	4.5	47.7	32.9	Active
O=C(N/N=C/c1ccccn1)c1cnccn1	75.5	56.4	2.4	4.4	4.5	3	44.9	32.2	Active
O=C(N/N=C/c1ccc(C(F)(F)F)cc1)c1cnccn1	54.5	27.7	3.1	3.9	2.4	4	48.3	30.2	
O=C(N/N=C/c1ccccc1)c1cnccn1	42.4	60.8	4.4	4.2	4	5.2	30.5	40.6	Active
O=C(N/N=C/c1ccc([N+](=O)[O-])cc1)c1cnccn1	40.4	44.4	3.1	5.4	4.9	4.9	41.9	34	Active
O=C(N/N=C/c1ccc(F)cc1)c1cnccn1	74.5	72.3	4.6	5.4	4.8	3.1	33.1	39.1	Active
O=C(N/N=C/c1ccc2c(c1)OCO2)c1cnccn1	78.2	46.7	2.4	3	4.4	3.2	44.7	32.3	Active
COc1ccc2c(c1)c(CC(=O)O)c(C)n2C(=O)c1ccc(Cl)cc1 [INDOMETHACIN]	73.1	39					49.3	29.7	
O=C(N/N=C/c1ccc(O)cc1)c1cnccn1	61.4	16.7	3.1	3.4	5.3	4	42.3	33.7	
COc1ccc(/C=N/NC(=O)c2cnccn2)cc1OC	73.6	29.1	4.8	4.2	6.3	3.8	49.6	29.5	
CC(C)c1ccc(/C=N/NC(=O)c2nc3ccccc3nc2-c2ccccc2)cc1	77.3	66.5	4.6	5	5.4	4.3	47.5	30.7	
